The target in assay [1] is T1, Polyunsaturated fatty acid lipoxygenase ALOX15 (Homo sapiens, UniProt P16050).
T1 sequence (P16050 whole entry): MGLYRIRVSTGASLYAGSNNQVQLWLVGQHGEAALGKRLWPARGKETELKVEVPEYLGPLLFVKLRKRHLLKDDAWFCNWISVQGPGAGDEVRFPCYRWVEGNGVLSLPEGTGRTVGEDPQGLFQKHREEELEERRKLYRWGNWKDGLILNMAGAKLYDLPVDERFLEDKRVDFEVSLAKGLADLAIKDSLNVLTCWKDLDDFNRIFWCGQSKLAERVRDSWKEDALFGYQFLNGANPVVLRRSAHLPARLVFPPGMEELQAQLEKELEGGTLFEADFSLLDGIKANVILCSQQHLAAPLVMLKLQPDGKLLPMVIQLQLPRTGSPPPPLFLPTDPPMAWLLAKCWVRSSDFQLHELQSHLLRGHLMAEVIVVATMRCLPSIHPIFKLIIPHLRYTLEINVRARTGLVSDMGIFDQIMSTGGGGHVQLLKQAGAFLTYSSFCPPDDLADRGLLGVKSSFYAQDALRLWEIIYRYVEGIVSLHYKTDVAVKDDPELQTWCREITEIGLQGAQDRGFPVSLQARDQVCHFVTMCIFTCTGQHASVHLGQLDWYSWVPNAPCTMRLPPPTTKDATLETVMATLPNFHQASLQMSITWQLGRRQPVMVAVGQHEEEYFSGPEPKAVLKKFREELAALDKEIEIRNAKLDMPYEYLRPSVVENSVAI
Description: Inhibition of recombinant human 15-LOX-1 expressed in Escherichia coli BL21(DE3) using linoleic acid as substrate preincubated for 10 mins followed by substrate addition.

The target in assay [2] is T2, Polyunsaturated fatty acid lipoxygenase ALOX15 (Homo sapiens) (UniProt P16050).
T2 sequence (whole entry): T1 sequence (P16050 whole entry)
Kind of assay: Inhibition of recombinant human 15-LOX-1 expressed in Escherichia coli BL21(DE3) assessed as residual activity at 50 uM using linoleic acid as substrate preincubated for 10 mins followed by substrate addition. Put shortly: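 h-15-LOX-1 (1:100 enzyme stock, 1:400 final) preincubated 10 min at room temperature with inhibitor in 25 mM HEPES pH 7.4, then linoleic acid added to 25 µM final (inhibitor 50 µM final). 13(S)-HpODE formation read as A234 over time, rate taken from linear part within first 16 min; no-inhibitor = 100%, no-enzyme = 0%. Triplicate.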

Experimental findings from ChEMBL document CHEMBL4130408, “Photoactivation provides a mechanistic explanation for pan-assay interference behaviour of 2-aminopyrroles in lipoxygenase inhibition” (Eur J Med Chem, 2017) are described below.

Where only a bound is given, the exact number is not on record here.

As usually defined, the IC50 is the midpoint of a concentration-inhibition curve. Take `Nc1[nH]c(C(=O)c2ccccc2)c(-c2ccc3c(c2)OCO3)c1C(=O)c1cccc(Cl)c1`: the concentration for half-maximal inhibition (IC50) in assay [1] is above 100 µM.
In the case of `Nc1[nH]c(C(=O)c2ccccc2)c(-c2ccncc2)c1C(=O)c1cccc(Cl)c1`, the concentration for half-maximal inhibition (IC50) in assay [1] is above 100 µM.
For `CCOC(=O)c1ccc(N)[nH]1`, the 50% inhibitory concentration (IC50) in assay [1] is above 100 µM.
Same read-out and setting: with `CCOC(=O)c1ccc[nH]1` the figure was above 100 µM.
For `Nc1[nH]c(C(=O)c2ccccc2)c(-c2ccc(Cl)cc2)c1C(=O)c1cccc(Cl)c1`, in assay [1], the concentration for half-maximal inhibition (IC50) was above 100 µM.
The same measure, in the same setting: in the case of `Nc1[nH]c(C(=O)c2ccccc2)c(-c2cccc3ccccc23)c1C(=O)c1ccc(Cl)c(Cl)c1` it was above 100 µM; in that of `Nc1[nH]c(C(=O)c2ccccc2)c(-c2ccc(Cl)cc2Cl)c1C(=O)c1cccs1`, above 100 µM.
Consider `Nc1[nH]c(C(=O)c2ccccc2)c(-c2cc(F)ccc2Br)c1C(=O)NCCc1c[nH]c2ccccc12`, for which the Activity in assay [2] was -29.7%.
Consider `Nc1[nH]c(C(=O)c2ccc(Cl)cc2)c(-c2ccc(Br)cc2)c1C(=O)c1c[nH]c2ccc(F)cc12`, for which the Activity in assay [2] was found to be 96.2%.
The same measure, in the same setting: with `COc1ccc(-c2c(C(=O)c3ccccc3)[nH]c(N)c2C(N)=O)cc1OC` the figure was 117%.
With `Nc1[nH]c(C(=O)c2ccccc2)c(-c2ccc([N+](=O)[O-])cc2)c1C(=O)NCCc1c[nH]c2ccccc12`, the Activity in assay [2] was determined as 54.3%.
The same measure, in the same setting: with `Nc1[nH]c(C(=O)c2ccccc2)c(-c2cccc3ccccc23)c1C(=O)c1ccc(Br)cc1` the figure was 107%; with `Nc1[nH]c(C(=O)c2ccccc2)c(-c2cccc(C(F)(F)F)c2)c1C(=O)NCCc1c[nH]c2ccccc12`, 52.6%.
Consider `Nc1[nH]c(C(=O)c2ccc(Br)cc2)c(-c2ccccn2)c1C(=O)NCCc1c[nH]c2ccccc12`, for which the Activity in assay [2] is 42%.
On to `Nc1[nH]c(C(=O)c2ccccc2)c(-c2ccccn2)c1C(=O)c1c[nH]c2cc(F)ccc12`, for which, in assay [2], the Activity turned out to be 98.5%.
The same measure, in the same setting: with `CC(C)(C)C(=O)c1c(N)[nH]c(C(=O)c2ccccc2)c1-c1ccc(Br)cc1` the figure was 87.2%; with `Nc1[nH]c(C(=O)c2ccccc2)c(-c2cccc3ccccc23)c1C(=O)NC1CCCCC1`, 65.6%; with `Nc1[nH]c(C(=O)c2ccccc2)c(-c2ccc(Br)cc2)c1C(=O)NC1CCCCC1`, 87.5%.
The same measure, in the same setting: with `Nc1[nH]c(C(=O)c2ccccc2)c(-c2ccc(Cl)cc2F)c1C(=O)NCCc1c[nH]c2ccccc12` the figure was 74.8%; with `COc1ccc(C(=O)c2[nH]c(N)c(C(=O)c3c[nH]c4ccccc34)c2-c2ccc(OC)cc2)cc1`, 89.4%.
Same read-out and setting: in the case of `Nc1[nH]c(C(=O)c2ccc(Br)cc2)c(-c2c(F)cccc2F)c1C(=O)NCCc1c[nH]c2ccccc12` it was 69.3%.
As to `Nc1[nH]c(C(=O)c2ccccc2)c(-c2cccc(Cl)c2)c1C(=O)c1cccc(Cl)c1`, in assay [1], the IC50 is above 100 µM.
`NC(=O)c1c(N)[nH]c(C(=O)c2ccccc2)c1-c1cccc2ccccc12`: the Activity in assay [2] was found to be 69.2%.
`N#Cc1c(N)[nH]c(C(=O)c2ccccc2)c1-c1ccccc1Br`: the Activity in assay [2] is 62.3%.
Regarding `Nc1[nH]c(C(=O)c2ccccc2)c(-c2ccc(Cl)cc2)c1C(=O)NCc1ccccc1`, the Activity in assay [2] turned out to be 97.3%.
As for `CC(C)(C)C(=O)c1c(N)[nH]c(C(=O)c2ccccc2)c1-c1ccc(F)cc1`, the Activity in assay [2] was 91.4%.
Still for that read-out and setting: with `Cc1[nH]c2ccccc2c1C(=O)NCc1ccc(CNC(=O)c2c(N)[nH]c3ccccc23)cc1` the figure was 115%; with `Nc1[nH]c(C(=O)c2ccc(Br)cc2)c(-c2ccc3ccccc3c2)c1C(=O)NCCc1c[nH]c2ccccc12`, 36%.
Regarding `Nc1[nH]c(C(=O)c2ccccc2)c(-c2ccc(-c3ccccc3)cc2)c1C(=O)c1cccc(Cl)c1`, the IC50 in assay [1] was above 100 µM.
Turning to `Nc1[nH]c(C(=O)c2ccccc2)c(-c2cccnc2)c1C(=O)c1cccc(Cl)c1`, in assay [1], the IC50 is above 100 µM.
For the compound `Nc1[nH]c(C(=O)c2ccc(Br)cc2)c(-c2ccccc2Br)c1C(=O)NCCc1c[nH]c2ccccc12`, the Activity in assay [2] was 83.1%.
Take `Cc1ccccc1-c1c(C(=O)c2ccccc2)[nH]c(N)c1C(=O)c1ccc(Cl)cc1`: in assay [2], the Activity worked out at 94.9%.
The same measure, in the same setting: in the case of `Nc1[nH]c(C(=O)c2ccc(Br)cc2)c(-c2ccccc2Cl)c1C(=O)NCCc1c[nH]c2ccccc12` it was 71%.
`COc1ccc(C(=O)c2[nH]c(N)c(C(=O)NCCc3c[nH]c4ccccc34)c2-c2c(F)cccc2Cl)cc1`: the Activity in assay [2] came out at 71.3%.
The same measure, in the same setting: in the case of `NC(=O)c1c(N)[nH]c(C(=O)c2ccccc2)c1-c1ccccc1` it was 116%; in that of `CC(C)(C)C(=O)c1c(N)[nH]c(C(=O)c2ccccc2)c1-c1ccccc1`, 112%; in that of `Nc1[nH]c(C(=O)c2ccccc2)c(-c2ccc(Br)cc2)c1C(=O)NCCc1c[nH]c2ccccc12`, 73.5%.
Still for that read-out and setting: with `Nc1[nH]c(C(=O)c2ccccc2)c(-c2ccc(Cl)cc2)c1C(=O)c1ccc(Cl)cc1` the figure was 100%; with `Nc1[nH]c(C(=O)c2ccccc2)c(-c2ccccn2)c1C(=O)c1c[nH]c2ccccc12`, 104%.
On to `Nc1[nH]c(C(=O)c2ccccc2)c(-c2ccccc2Cl)c1C(=O)c1cccc(Cl)c1`, for which the IC50 in assay [1] was above 100 µM.
With `Nc1[nH]c(C(=O)c2ccccc2)c(-c2ccccc2Cl)c1C(=O)NCCc1c[nH]c2ccccc12`, the Activity in assay [2] stood at 98.2%.
Still for that read-out and setting: in the case of `N#Cc1c(N)[nH]c(C(=O)c2ccccc2)c1-c1ccc(Br)cc1` it was 63.4%; in that of `CN(C)c1ccc(-c2c(C(=O)c3ccccc3)[nH]c(N)c2C(N)=O)cc1`, 103%; in that of `Nc1[nH]c(C(=O)c2ccccc2)c(-c2cccc3ccccc23)c1C(=O)c1ccccc1`, 108%.
Same read-out and setting: in the case of `Nc1[nH]c(C(=O)c2ccccc2)c(-c2ccc(F)cc2)c1C(=O)Cc1ccccc1` it was 75.1%; in that of `Nc1[nH]c(C(=O)c2ccccc2)c(-c2cccc(C(F)(F)F)c2)c1C(=O)NCc1cccc2ccccc12`, 2.31%; in that of `Nc1[nH]c2cc(C(F)(F)F)ccc2c1C(=O)N1CCN(CCc2ccccc2)CC1`, 109%.
Regarding `Nc1[nH]c(C(=O)c2ccccc2)c(-c2ccccc2C(F)(F)F)c1C(=O)NC1CCCCC1`, in assay [2], the Activity was 101%.
As for `Nc1[nH]c(C(=O)c2ccccc2)c(-c2ccc(Cl)cc2)c1C(=O)c1c[nH]c2ccccc12`, in assay [2], the Activity was 73.9%.
Still for that read-out and setting: with `Nc1[nH]c(C(=O)c2ccc(Br)cc2)c(-c2ccc(F)cc2)c1C(=O)NCCc1c[nH]c2ccccc12` the figure was 68.9%; with `Cc1[nH]c2ccccc2c1C(=O)c1c(N)[nH]c(C(=O)c2ccc(Br)cc2)c1-c1ccc(Br)cc1`, 29.7%; with `Nc1[nH]c(C(=O)c2ccccc2)c(-c2ccc(Cl)c(F)c2)c1C(=O)c1c[nH]c2ccccc12`, 91.7%.
For the compound `Nc1[nH]c(C(=O)c2ccccc2)c(-c2ccc(Cl)cc2Cl)c1C(=O)c1cccc(F)c1`, in assay [1], the concentration for half-maximal inhibition (IC50) is above 100 µM.
Turning to `Nc1[nH]c(C(=O)c2ccccc2)c(-c2ccc(Br)cc2)c1C(=O)c1ccccc1`, in assay [2], the Activity worked out at 63.2%.
On to `COc1ccc(-c2c(C(=O)c3ccccc3)[nH]c(N)c2C(=O)c2c[nH]c3ccccc23)cc1OC`, for which the Activity in assay [2] was determined as 82.5%.
Same read-out and setting: with `Nc1[nH]c(C(=O)c2ccccc2)c(-c2ccc(Br)cc2)c1C(=O)N1CCN(CCO)CC1` the figure was 100%; with `Nc1[nH]c(C(=O)c2ccccc2)c(-c2cccnc2)c1C(=O)c1ccccc1`, 84.9%; with `Nc1[nH]c(C(=O)c2ccccc2)c(-c2ccc([N+](=O)[O-])cc2)c1C(=O)N1CCC(CO)CC1`, 85%.
Still for that read-out and setting: with `COc1ccc(-c2c(C(=O)c3ccc(Br)cc3)[nH]c(N)c2C(=O)NCCc2c[nH]c3ccccc23)cc1OC` the figure was 63.8%; with `Nc1[nH]c(C(=O)c2ccc(Br)cc2)c(-c2ccccc2)c1C(=O)NCCc1c[nH]c2ccccc12`, 69%.
Still for that read-out and setting: with `Cc1[nH]c2ccccc2c1C(=O)c1c(N)[nH]c(C(=O)c2ccccc2)c1-c1ccc(Cl)cc1` the figure was 79.7%.
Turning to `Nc1[nH]c(C(=O)c2ccc(Br)cc2)c(-c2ccc(Br)cc2)c1C(=O)NCCc1c[nH]c2ccccc12`, in assay [2], the Activity was 30.6%.
With `Nc1[nH]c(C(=O)c2ccccc2)c(-c2ccc(F)cc2)c1C(=O)c1c[nH]c2ccccc12`, the Activity in assay [2] was found to be 116%.
Same read-out and setting: with `COc1ccc2cccc(-c3c(C(=O)c4ccc(Br)cc4)[nH]c(N)c3C(=O)NCc3ccc(-c4ccccc4)cc3)c2c1` the figure was 115%.
On to `Cc1ccc([C@@H](C)NC(=O)c2c(N)[nH]c(C(=O)c3ccccc3)c2-c2ccccc2C(F)(F)F)cc1`, for which the Activity in assay [2] worked out at 96.4%.
On to `CC(NC(=O)c1c(N)[nH]c(C(=O)c2ccc(Cl)cc2)c1-c1ccc(Br)cc1)c1cccc2ccccc12` (stereo not drawn), for which the Activity in assay [2] turned out to be 122%.
Turning to `Nc1[nH]c(C(=O)c2ccccc2)c(-c2ccc(Cl)cc2[N+](=O)[O-])c1C(=O)NCCc1c[nH]c2ccccc12`, in assay [2], the Activity was found to be 72.5%.
Same read-out and setting: in the case of `Nc1[nH]c(C(=O)c2ccccc2)c(-c2cccc(Br)c2)c1C(=O)c1ccccc1` it was 61.2%.
